Source: ChEMBL document CHEMBL6115035 (J Med Chem, 2025)
pIC50: −log10 of the molar value. Active and inactive are the calls of the source. No cut-off for these calls is given here.

Experiments:
VCaP [1] = test: Antitumor activity against human VCaP cells xenografted in mouse assessed as reduction in tumor growth at 0.5 to 1.5 mg/kg, ip treated for 27 days; format: functional, organism-based; conditions: dose 0.5-1.5 mg/kg, time 27.0 day
Summary of the method: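 VCaP CRPC cells (5×10^6) were injected […] NSG or CB17SCID mice. Dosing began at tumours of ~200–400 mm3: 0.5 or 1.5 mg/kg i.p. for 27 days. Vehicle was 20% PEG400, 6% Cremophor EL, 74% PBS. Tumours were collected at the end for Western blot.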

[2] = biological target: Cyclin-dependent kinase 12 (Homo sapiens) (UniProt Q9NYV4); test: Binding affinity to CDK12 in human VCaP cells incubated for 4 hrs by streptavidin-biotin pull down assay; format: cell-based
Summary of the method: (§1)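 VCaP cells were treated with a biotinylated probe for 4 h and lysed in RIPA buffer. Lysate was incubated with streptavidin beads overnight at 4 °C. Beads were washed three times with PBST (0.1% Tween) and eluted in 2X SDS loading buffer. Proteins were separated by SDS-PAGE.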

[3] = biological target: Cyclin-dependent kinase 13 (Homo sapiens) (UniProt Q14004); test: Binding affinity to CDK13 in human VCaP cells incubated for 4 hrs by streptavidin-biotin pull down assay; format: cell-based; summary of the method: as §1
VCaP [4] = test: Antiproliferative activity against human VCaP cells measured after 5 days by Cell Titer-Glo assay; format: functional, cell-based; conditions: 120 h
Summary of the method: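 Cells were seeded and incubated overnight at 37 °C, 5% CO2. Serial compound dilutions were then added. Viability was read by CellTiter-Glo luminescence after 5 days, and IC50 was obtained by curve fitting.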

CDK6/cyclin D1 = CDK6/cyclin D1 (Homo sapiens, UniProt Q00534); test: Inhibition of CDK6/cyclin D1 (unknown origin) by ADP-Glo kinase assay; format: protein-complex assay
VCaP [5] = test: Downregulation of RAD51 expression in human VCaP cells at 10 to 300 nM pretreated for 2 hrs followed by compound washout measured after 12 hrs by Western blot analysis; format: functional, cell-based; conditions: dose 10-300 nM
[6] = biological target: Cyclin-Y/Cyclin-dependent kinase 16 (Homo sapiens, UniProt Q00536); test: Inhibition of CDK16/cyclin Y (unknown origin) by ADP-Glo kinase assay; format: protein-complex assay
CDK1/Cyclin E = CDK1/Cyclin E (Homo sapiens, UniProt P06493); test: Inhibition of CDK1/Cyclin E1 (unknown origin) by ADP-Glo kinase assay; format: protein-complex assay
Summary of the method: (§2)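 Kinase inhibition was measured by ADP-Glo assay. IC50 values are means of three independent experiments.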

CDK9/Cyclin K = CDK9/Cyclin K (Homo sapiens, UniProt P50750); test: Inhibition of CDK9/Cyclin K (unknown origin) by ADP-Glo kinase assay; format: protein-complex assay
[7] = biological target: Cyclin-C/Cyclin-dependent kinase 19 (Homo sapiens, UniProt Q9BWU1); test: Inhibition of CDK19/Cyclin C (unknown origin) by ADP-Glo kinase assay; format: protein-complex assay
[8] = biological target: T1, Cyclin-dependent kinase 5/CDK5 activator 1 (Homo sapiens, UniProt Q00535); test: Inhibition of CDK5/p35NCK (unknown origin) by ADP-Glo kinase assay; format: protein-complex assay
CDK1/Cyclin A = CDK1/Cyclin A (Homo sapiens, UniProt P06493); test: Inhibition of CDK1/Cyclin A2 (unknown origin) by ADP-Glo kinase assay; format: protein-complex assay; summary of the method: as §2
[9] = biological target: Cyclin-dependent kinase 4/cyclin D1 (Homo sapiens, UniProt P11802); test: Inhibition of CDK4/Cyclin D1 (unknown origin) by ADP-Glo kinase assay; format: protein-complex assay
VCaP [10] = test: Upregulation of c-PARP expression in human VCaP cells at 10 to 300 nM pretreated for 2 hrs followed by compound washout measured after 12 hrs by Western blot analysis; format: functional, cell-based; conditions: dose 10-300 nM
Summary of the method: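 VCaP cells were grown in DMEM GlutaMAX with 10% FBS and P/S. After treatment they were washed with cold PBS and lysed in RIPA with protease inhibitors. Equal protein was run on 4–12% Bis-Tris SDS-PAGE, transferred to nitrocellulose, and probed for cleaved PARP with α-tubulin as loading control. Detection used HRP secondary antibodies.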

CDK7/Cyclin H/MNAT1 = CDK7/Cyclin H/MNAT1 (Homo sapiens, UniProt P50613); test: Inhibition of CDK7/cyclin H/MAT1 (unknown origin) by ADP-Glo kinase assay; format: protein-complex assay
CDK8/Cyclin C = CDK8/Cyclin C (Homo sapiens, UniProt P49336); test: Inhibition of CDK8/Cyclin C (unknown origin) by ADP-Glo kinase assay; format: protein-complex assay
[11] = biological target: T1, Cyclin-dependent kinase 5/CDK5 activator 1; test: Inhibition of CDK5/p25NCK (unknown origin) by ADP-Glo kinase assay; format: protein-complex assay
CDK9/cyclin T1 = CDK9/cyclin T1 (Homo sapiens, UniProt P50750); test: Inhibition of CDK9/Cyclin T1 (unknown origin) by ADP-Glo kinase assay; format: protein-complex assay
VCaP [12] = test: Antiproliferative activity against human VCaP cells assessed as irreversible cell growth inhibition pretreated for 6 hrs followed by compound washout and subsequent addition of compound-free medium measured after 5 days by Cell Titer-Glo assay; format: functional, cell-based
Summary of the method: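 VCaP cells (DMEM GlutaMAX, 10% FBS) were exposed to compound for 6 h. The compound was then removed and cells were grown in compound-free medium for 5 days before the viability read-out.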

T1 sequence (Q00535 whole entry): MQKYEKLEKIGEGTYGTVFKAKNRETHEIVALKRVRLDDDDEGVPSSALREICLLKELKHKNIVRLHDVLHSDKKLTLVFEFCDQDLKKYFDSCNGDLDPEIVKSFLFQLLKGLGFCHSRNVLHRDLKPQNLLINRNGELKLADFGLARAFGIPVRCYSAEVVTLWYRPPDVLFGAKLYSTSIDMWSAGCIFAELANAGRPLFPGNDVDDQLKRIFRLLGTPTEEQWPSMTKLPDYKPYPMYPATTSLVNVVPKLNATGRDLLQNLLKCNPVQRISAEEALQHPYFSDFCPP
T1 sequence (Q15078 whole entry, further chain): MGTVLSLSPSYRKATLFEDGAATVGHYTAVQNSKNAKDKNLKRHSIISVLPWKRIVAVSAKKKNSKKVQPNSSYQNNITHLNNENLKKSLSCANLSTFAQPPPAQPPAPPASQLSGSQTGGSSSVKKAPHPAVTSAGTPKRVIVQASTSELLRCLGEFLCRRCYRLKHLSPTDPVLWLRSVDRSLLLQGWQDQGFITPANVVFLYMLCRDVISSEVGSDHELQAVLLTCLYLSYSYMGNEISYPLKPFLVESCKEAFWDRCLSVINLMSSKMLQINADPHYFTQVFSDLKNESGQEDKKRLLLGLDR
Chain of Cyclin-dependent kinase 4/cyclin D1 (P11802 whole entry): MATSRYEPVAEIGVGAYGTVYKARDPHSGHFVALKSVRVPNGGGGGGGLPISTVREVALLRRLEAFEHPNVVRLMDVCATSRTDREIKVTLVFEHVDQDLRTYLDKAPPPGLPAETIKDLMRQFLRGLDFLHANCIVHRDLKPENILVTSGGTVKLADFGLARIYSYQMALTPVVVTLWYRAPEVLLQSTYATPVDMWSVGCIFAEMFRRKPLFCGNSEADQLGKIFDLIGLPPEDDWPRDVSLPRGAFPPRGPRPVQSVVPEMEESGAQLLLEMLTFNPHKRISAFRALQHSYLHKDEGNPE
Chain of Cyclin-dependent kinase 4/cyclin D1 (P24385 whole entry, further chain): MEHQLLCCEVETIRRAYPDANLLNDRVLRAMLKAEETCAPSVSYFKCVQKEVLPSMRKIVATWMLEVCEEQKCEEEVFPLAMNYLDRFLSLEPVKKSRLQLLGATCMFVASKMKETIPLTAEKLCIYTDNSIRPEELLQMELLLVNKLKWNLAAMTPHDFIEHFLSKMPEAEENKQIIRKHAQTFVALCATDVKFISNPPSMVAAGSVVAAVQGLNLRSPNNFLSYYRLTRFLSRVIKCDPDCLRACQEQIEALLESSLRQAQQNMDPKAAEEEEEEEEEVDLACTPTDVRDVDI
Chain of CDK1/Cyclin A (P06493 whole entry): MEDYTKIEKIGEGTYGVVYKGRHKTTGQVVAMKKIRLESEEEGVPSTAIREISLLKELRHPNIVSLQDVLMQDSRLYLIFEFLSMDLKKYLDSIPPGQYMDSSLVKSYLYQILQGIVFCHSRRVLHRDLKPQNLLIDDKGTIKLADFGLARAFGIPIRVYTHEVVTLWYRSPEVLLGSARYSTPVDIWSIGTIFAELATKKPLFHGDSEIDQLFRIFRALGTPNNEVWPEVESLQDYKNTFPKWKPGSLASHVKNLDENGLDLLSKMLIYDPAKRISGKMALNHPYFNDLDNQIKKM
Chain of CDK1/Cyclin A (P20248 whole entry, further chain): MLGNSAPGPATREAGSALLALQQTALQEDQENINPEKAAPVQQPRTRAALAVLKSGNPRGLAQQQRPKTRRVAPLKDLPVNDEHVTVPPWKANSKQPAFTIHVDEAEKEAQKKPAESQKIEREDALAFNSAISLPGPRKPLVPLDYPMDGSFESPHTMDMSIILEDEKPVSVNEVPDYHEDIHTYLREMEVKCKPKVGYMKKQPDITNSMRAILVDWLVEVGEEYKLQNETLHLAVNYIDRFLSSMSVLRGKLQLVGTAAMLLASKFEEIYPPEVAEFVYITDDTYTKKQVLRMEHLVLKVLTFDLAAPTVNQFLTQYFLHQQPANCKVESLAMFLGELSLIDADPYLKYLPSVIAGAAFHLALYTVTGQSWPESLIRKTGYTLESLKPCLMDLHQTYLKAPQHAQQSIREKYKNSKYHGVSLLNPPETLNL
Chain of CDK1/Cyclin E (P06493 whole entry): as the sequence (P06493 whole entry) above
Chain of CDK1/Cyclin E (P24864 whole entry, further chain): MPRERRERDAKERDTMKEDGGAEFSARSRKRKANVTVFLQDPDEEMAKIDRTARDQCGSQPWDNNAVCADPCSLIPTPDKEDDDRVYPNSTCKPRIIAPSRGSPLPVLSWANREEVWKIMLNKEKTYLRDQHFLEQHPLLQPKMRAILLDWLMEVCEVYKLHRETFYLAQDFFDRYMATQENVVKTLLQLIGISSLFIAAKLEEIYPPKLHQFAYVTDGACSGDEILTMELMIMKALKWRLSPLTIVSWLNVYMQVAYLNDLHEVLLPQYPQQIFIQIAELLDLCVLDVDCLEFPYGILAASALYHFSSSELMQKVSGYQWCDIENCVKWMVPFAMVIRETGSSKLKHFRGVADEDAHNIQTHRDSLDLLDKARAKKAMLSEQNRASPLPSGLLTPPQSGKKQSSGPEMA
Chain of Cyclin-dependent kinase 12 (Homo sapiens) (Q9NYV4 whole entry, looked up): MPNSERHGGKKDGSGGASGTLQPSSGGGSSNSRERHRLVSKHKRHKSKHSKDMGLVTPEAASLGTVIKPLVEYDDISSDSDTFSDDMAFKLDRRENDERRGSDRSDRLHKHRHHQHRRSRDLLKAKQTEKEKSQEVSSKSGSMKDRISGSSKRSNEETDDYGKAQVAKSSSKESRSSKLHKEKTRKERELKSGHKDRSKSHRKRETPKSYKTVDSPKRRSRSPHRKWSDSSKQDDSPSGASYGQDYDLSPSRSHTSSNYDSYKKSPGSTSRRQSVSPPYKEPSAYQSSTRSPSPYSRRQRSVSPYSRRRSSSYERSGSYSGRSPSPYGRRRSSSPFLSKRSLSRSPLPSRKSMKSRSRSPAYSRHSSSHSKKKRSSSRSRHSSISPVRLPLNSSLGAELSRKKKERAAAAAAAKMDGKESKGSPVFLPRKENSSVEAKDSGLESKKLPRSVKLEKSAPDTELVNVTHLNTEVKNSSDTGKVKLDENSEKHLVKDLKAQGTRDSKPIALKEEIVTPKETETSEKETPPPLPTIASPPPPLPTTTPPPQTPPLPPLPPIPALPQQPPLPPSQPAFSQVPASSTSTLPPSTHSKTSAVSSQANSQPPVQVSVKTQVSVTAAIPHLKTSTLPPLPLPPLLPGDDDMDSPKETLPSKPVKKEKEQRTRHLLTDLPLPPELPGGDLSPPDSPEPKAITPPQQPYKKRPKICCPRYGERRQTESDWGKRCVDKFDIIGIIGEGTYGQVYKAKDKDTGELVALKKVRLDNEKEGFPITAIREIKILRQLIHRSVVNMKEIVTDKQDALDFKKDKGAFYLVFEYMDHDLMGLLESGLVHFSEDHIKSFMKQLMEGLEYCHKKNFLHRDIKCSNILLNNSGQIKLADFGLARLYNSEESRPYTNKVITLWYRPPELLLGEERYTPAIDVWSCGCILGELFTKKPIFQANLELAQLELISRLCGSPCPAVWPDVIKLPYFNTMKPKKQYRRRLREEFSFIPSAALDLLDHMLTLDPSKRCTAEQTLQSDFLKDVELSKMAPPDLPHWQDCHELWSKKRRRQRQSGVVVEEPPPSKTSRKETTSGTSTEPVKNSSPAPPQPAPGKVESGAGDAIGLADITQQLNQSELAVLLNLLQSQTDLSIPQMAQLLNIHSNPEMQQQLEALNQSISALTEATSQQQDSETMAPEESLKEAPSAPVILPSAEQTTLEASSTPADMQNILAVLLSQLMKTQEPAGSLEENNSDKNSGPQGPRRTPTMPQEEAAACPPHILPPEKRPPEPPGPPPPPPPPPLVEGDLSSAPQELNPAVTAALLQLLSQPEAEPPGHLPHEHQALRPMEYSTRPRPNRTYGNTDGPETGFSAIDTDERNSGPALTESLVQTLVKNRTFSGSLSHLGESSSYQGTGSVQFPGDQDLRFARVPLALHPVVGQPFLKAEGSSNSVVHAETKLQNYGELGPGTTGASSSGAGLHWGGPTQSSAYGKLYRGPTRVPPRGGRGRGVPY
Chain of CDK8/Cyclin C (P49336 whole entry): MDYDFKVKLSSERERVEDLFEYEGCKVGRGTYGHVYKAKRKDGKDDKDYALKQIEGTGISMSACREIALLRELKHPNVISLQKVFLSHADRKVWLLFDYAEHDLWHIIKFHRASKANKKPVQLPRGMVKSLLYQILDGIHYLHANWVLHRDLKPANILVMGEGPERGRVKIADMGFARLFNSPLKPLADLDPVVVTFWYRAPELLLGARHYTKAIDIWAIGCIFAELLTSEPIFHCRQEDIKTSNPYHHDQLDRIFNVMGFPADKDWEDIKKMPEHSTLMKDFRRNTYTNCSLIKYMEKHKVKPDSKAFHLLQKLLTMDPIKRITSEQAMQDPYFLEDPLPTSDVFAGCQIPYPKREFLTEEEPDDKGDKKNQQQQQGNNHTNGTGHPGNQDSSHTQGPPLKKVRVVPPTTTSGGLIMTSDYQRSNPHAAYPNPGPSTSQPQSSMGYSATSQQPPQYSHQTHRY
Chain of CDK8/Cyclin C (P24863 whole entry, further chain): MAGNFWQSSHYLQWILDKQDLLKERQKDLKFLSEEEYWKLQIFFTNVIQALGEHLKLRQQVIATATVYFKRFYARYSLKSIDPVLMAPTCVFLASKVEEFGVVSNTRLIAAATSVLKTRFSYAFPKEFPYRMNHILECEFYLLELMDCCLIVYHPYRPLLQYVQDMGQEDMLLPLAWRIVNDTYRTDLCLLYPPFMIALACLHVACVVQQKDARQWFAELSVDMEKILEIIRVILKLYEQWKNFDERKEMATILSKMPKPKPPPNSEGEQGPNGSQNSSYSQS

Question: For Cn1ncc(Cl)c1-c1cc(C(=O)N[C@H](CN)Cc2ccc(F)c(F)c2)oc1Cl, which Activity (VCaP [1]) is on record?
Answer: Active

Question: Which results are given for C=CC(=O)Nc1cc(N(C(=O)NCc2ccccc2)[C@H]2CC[C@H](Nc3ccc(C#N)cn3)CC2)ccc1N1CCC(N(C)C(=O)CCOCCOCCOCCOCCNC(=O)CCCC[C@@H]2SC[C@@H]3NC(=O)N[C@@H]32)CC1?
Answer: Activity [2]: Active; Activity [3]: Active

Question: How did the pIC50 (VCaP [4]) turn out when C=CC(=O)Nc1cc(N(C(=O)NCc2ccccc2)[C@H]2CC[C@H](Nc3ccc(C#N)cn3)CC2)ccc1N1C[C@H]2C[C@@H]1CN2C was run?
Answer: 7.12

Question: What does the source list for Cn1cc(-c2ccc(N(C(=O)NCc3ccccc3)[C@H]3CC[C@H](Nc4ccc(C#N)cn4)CC3)cc2)ccc1=O?
Answer: pIC50 (CDK6/cyclin D1): 5.06; Activity (VCaP [5]): inactive; pIC50 [6]: < 5.00; pIC50 (CDK1/Cyclin E): < 5.00; pIC50 (CDK9/Cyclin K): 6.15; pIC50 [7]: < 5.00; pIC50 [8]: 5.30; pIC50 (CDK1/Cyclin A): < 5.00; pIC50 [9]: 5.28; Activity (VCaP [10]): inactive; pIC50 (CDK7/Cyclin H/MNAT1): 6.17; pIC50 (CDK8/Cyclin C): < 5.00; pIC50 [11]: 5.31; pIC50 (CDK9/cyclin T1): 6.29

Question: Cn1cc(-n2cnc3c(NCc4nc5cc(Cl)c(Cl)cc5[nH]4)nc(N4CCOCC4)nc32)cn1 was tested. Which inhibition (VCaP [12]) did it give?
Answer: inactive

Question: With C=CC(=O)Nc1cc(N(C(=O)NCc2ccccc2)[C@H]2CC[C@H](Nc3ccc(C#N)cn3)CC2)ccc1N1CCN(C)[C@@H](C)C1 as the molecule, how does the pIC50 (VCaP [4]) read?
Answer: 8.37
